Compound activity deposited in PubChem BioAssay by several laboratories.
STAT1 activator: increases IFN-gamma driven STAT1 reporter signal; NIH 3T3 STAT1-luciferase reporter, luminescence; 100% = IFN-gamma alone, no compound; activation (% of control), % at 5.5 µM; actives 2.6% (n = 200,000);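 active = activation above the screen-wide mean activation plus 3 SD, cut at about 130% in these data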;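 also: raw ratio to IFN-gamma control signal so 100% means no change and 0% no light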
FLuc act counter: firefly luciferase counter-screen for stimulation assays; P08659; 200,000 tested, under 10 active; ATPlite luciferase biochemical, luminescence, 10 min; 0 = ATP-free wells, 1 = DMSO control; activation factor at 10 µM; AID 1027;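 active = luciferase activation factor, scaled between plate controls, of at least 2 with compound at 10 µM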
Target sequence (P08659 whole entry, looked up): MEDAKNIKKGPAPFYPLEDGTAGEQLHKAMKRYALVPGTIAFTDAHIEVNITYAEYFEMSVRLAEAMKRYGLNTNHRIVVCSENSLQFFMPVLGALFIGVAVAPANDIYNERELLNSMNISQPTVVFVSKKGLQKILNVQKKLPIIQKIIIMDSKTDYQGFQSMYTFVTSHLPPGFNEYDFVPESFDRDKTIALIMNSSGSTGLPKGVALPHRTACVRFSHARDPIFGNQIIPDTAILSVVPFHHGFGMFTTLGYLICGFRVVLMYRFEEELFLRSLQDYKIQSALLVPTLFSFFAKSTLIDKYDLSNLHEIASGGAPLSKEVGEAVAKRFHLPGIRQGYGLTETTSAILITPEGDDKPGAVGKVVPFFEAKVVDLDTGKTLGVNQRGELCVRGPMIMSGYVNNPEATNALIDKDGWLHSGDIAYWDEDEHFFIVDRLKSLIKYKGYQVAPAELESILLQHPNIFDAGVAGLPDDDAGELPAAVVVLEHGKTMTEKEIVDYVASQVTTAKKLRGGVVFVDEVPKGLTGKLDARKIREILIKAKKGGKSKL
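Material: Luciferase/luciferin reagent mix; Doses: test compounds dosed from 2 mM stocks in 100% DMSO; Schedule: 10 min incubation after luciferase reagent addition, room temperature; Measured by: luminescence from luciferase reaction; Read-out: luminescence gain marking luciferase activators.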
Pf gamet viab: P. falciparum stage V gametocyte viability inhibition. inhibition, % at 10.9 µM. actives 0.065% (n = 150,000). P. falciparum stage V gametocytes, ATP luminescence, 24 h;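 active = inhibition above the mean plus 3 SD of compounds within the control limits, set per campaign, cut at about 38% in these data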;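 also: 0% = DMSO wells and 100% = medium only without gametocytes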
NF-kB expr up: raises NF-kB expression in human neuronal cells; fold change at 12.5 µM; actives 1.6% (n = 190,000); NF-kB reporter expression; hits give high values; in the data active = fold change above about 3.3
APP 5'UTR act: activates APP 5'UTR luciferase reporter. activation, % at 2 µM. actives 1% (n = 190,000). SH-SY5Y APP 5'UTR luciferase reporter, luminescence; zero percent = DMSO vehicle wells. AID 1276;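 active = activation above a set limit, based on mean plus 3 SD of controls, cut at about 140% in these data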
FLuc inhib CS: Photinus pyralis luciferase inhibition counter-screen; P08659; ATPLite firefly luciferase biochemical luminescence, 10 min; inhibition, % at 10 µM; actives 1.5% (n = 200,000);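 active = inhibition above about 50% when tested at 10 µM, limit read from the data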
Starred values were filed as active, the others as inactive. A selection: hits, their analogues and other compounds. The true share with any hit is near 3.5%.

`COc1cccc(C(=O)Nc2ccc(C(F)(F)F)n(C)c2=O)c1` gave STAT1 activator 123, FLuc act counter 0.4, Pf gamet viab 0, NF-kB expr up 1.3, APP 5'UTR act 136* and FLuc inhib CS 56*.
Screening CCOC(=O)c1sc(NC(=O)c2ccc3ncsc3c2)nc1C returned STAT1 activator 148*, FLuc act counter 0.7, NF-kB expr up 2, APP 5'UTR act 83 and FLuc inhib CS 29.
For CCn1ccc(C(=O)Nc2ccccc2SC)n1 the results were STAT1 activator 140*, FLuc act counter 0.9, Pf gamet viab 14, NF-kB expr up 1.5, APP 5'UTR act 37 and FLuc inhib CS 5.
`CC(=O)Nc1nc(C)c(-c2csc(Nc3ccc(O)cc3)n2)s1` gave STAT1 activator 96, FLuc act counter 1, NF-kB expr up 1.8, APP 5'UTR act -18 and FLuc inhib CS -2.
Cc1ccc(N=Nc2c(N)n(-c3ccccc3)[nH]c2=O)cc1 was read as STAT1 activator 139*, FLuc act counter 0.9, NF-kB expr up 4.2*, APP 5'UTR act 26 and FLuc inhib CS 13.
Screening O=C(Nc1cccnc1)c1cc(-c2ccc3c(c2)OCO3)on1 returned STAT1 activator 134*, FLuc act counter 0.3, Pf gamet viab 12, NF-kB expr up 5.5*, APP 5'UTR act 11 and FLuc inhib CS 68*.
Cc1nnc(-c2ccc(N3CCCCCC3)c([N+](=O)[O-])c2)o1 was read as Pf gamet viab -4.
O=C(Cc1ccc([N+](=O)[O-])cc1)N/N=C/c1ccccc1F was read as Pf gamet viab -1.
Screening COc1ccc(/C=N/c2nc3ccccc3n2C)cc1OC returned STAT1 activator 91, FLuc act counter 0.3, NF-kB expr up 1.2, APP 5'UTR act 10 and FLuc inhib CS 70*.
Screening COC(=O)c1ccc2c(=O)n(CC3CCCO3)c(SCC(=O)Nc3ccc(OC)cc3OC)nc2c1 (stereo unspecified) returned Pf gamet viab -5.
For COc1ccc(-c2cc(C(=O)NN)[nH]n2)cc1 the results were STAT1 activator 118, FLuc act counter 0.9, Pf gamet viab -11, NF-kB expr up 0.98, APP 5'UTR act -84 and FLuc inhib CS 6.
Screening COc1cc(SC)ccc1C(=O)Nc1ccccn1 returned Pf gamet viab 6.
`Cc1ccc(/C=C/C(=O)N2CCc3ccccc3C2)cc1` gave STAT1 activator 105, FLuc act counter 0.5, Pf gamet viab -7, NF-kB expr up 2.1, APP 5'UTR act 1 and FLuc inhib CS 51*.
Screening O=C(Nc1ccc(N2CCCCC2)cc1)c1ccc2c(c1)OCCO2 returned STAT1 activator 133*, FLuc act counter 0.4, Pf gamet viab -9, NF-kB expr up 3.8*, APP 5'UTR act 135* and FLuc inhib CS 65*.
For Brc1c(-c2ccccc2)nc2n1Cc1ccccc1-2 the results were Pf gamet viab 2.
Screening Cc1nn(C(C)(C)C)c(OC(=O)c2cccs2)c1S(=O)(=O)c1ccccc1 returned STAT1 activator 129*, FLuc act counter 1, Pf gamet viab 5, NF-kB expr up 1.6, APP 5'UTR act 2 and FLuc inhib CS -2.
For Cc1ccc(NC(=O)N2CCN(Cc3ccc4c(c3)OCO4)CC2)cc1 the results were STAT1 activator 103, FLuc act counter 1, Pf gamet viab 15, NF-kB expr up 0.98, APP 5'UTR act -1 and FLuc inhib CS 1.
Screening CC(=O)Oc1ccc(/C=C2/CCc3ccccc3C2=O)cc1 returned Pf gamet viab 6.
For O=C(Nc1ccc(F)cc1F)c1cc(-c2ccco2)on1 the results were STAT1 activator 108, FLuc act counter 0.9, NF-kB expr up 1.8, APP 5'UTR act -7 and FLuc inhib CS 9.
